According to ChEMBL document CHEMBL4402562, “Discovery of Novel Peptidomimetic Boronate ClpP Inhibitors with Noncanonical Enzyme Mechanism as Potent Virulence Blockers in Vitro and in Vivo” (J Med Chem, 2020):
Calls of active or inactive are those of the source. No cut-off for these calls is given here. Where a SMILES comes first, the peptide text is derived from it. The star is where a group is joined. Cbz = O=C(OCc1ccccc1)*; CH2Cl = ClC*

Legend:
[1] = target: ATP-dependent Clp protease proteolytic subunit (Escherichia coli (strain K12), UniProt P0A6G7); assay: Inhibition of Escherichia coli ClpP
Sequence of ATP-dependent Clp protease proteolytic subunit (Escherichia coli (strain K12), UniProt P0A6G7) (P0A6G7 whole entry): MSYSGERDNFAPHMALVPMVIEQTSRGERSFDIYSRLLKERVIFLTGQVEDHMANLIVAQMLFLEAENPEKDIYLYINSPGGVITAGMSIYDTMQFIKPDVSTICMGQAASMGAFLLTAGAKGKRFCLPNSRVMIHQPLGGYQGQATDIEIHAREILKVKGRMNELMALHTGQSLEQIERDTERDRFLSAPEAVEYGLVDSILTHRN

[2] = Inhibition of AlgW (unknown origin) up to 100 uM pre-incubated for 10 mins before Abz-T-V-A-W-pNA addition and measured after 1 hr by fluorescence based assay
[3] = Inhibition of human ClpP (57 to 277 residues) expressed in Escherichia coli […] pre-incubated for 10 mins before Ac-WLA-AMC addition and measured after 1 hr by fluorescence based assay relative to control
Outline: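 hClpP (3.5 μM monomer) in 25 mM Tris-HCl pH 8.0, 100 mM KCl. Preincubated 10 min at RT with inhibitor, two-fold dilutions over 8 steps from 100 μM. Then 100 μM Ac-WLA-AMC, 380/440 nm for 1 h at 37 °C, slopes normalized to DMSO. Thrice, triplicate wells.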

[4] = target: T1, ATP-dependent Clp protease proteolytic subunit (Staphylococcus aureus (strain NCTC 8325)) (UniProt Q2G036); assay: (§1) Inhibition of N-terminal His6-sumo-tagged full length Staphylococcus aureus ClpP expressed in Escherichia coli BL2 (DE3) at 3 uM pre-incubated for 10 mins before 200 uM to 1 mM Suc-LY-AMC addition and measured after 1 hr by fluorescence based assay relative to control
T1 sequence (whole entry): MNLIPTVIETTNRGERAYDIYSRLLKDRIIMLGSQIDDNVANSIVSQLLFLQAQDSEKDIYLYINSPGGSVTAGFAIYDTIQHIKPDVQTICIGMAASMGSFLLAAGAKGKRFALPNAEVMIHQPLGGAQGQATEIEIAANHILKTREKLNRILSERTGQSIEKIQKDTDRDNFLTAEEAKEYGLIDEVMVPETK
Outline: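 SaClpP (1 μM) in 100 mM Hepes pH 7.0, 100 mM NaCl preincubated 10 min at RT with 3 μM inhibitor. Suc-LY-AMC at 200 μM or 1 mM, fluorescence at 380/440 nm for 1 h at 37 °C. Slope relative to DMSO; three independent replicates.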

[5] = target: T1, ATP-dependent Clp protease proteolytic subunit (Staphylococcus aureus (strain NCTC 8325)); assay: Binding affinity to N-terminal His6-sumo-tagged full length Staphylococcus aureus ClpP expressed in Escherichia coli […] assessed as change in melting temperature at 100 uM by differential scanning calorimetry analysis
Outline: (§2)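 DSC: SaClpP at 0.5 mg/mL (25 μM) incubated at RT with 100 μM inhibitor in assay buffer. Scanned at 1 °C/min over 30–90 °C, with a buffer-buffer scan subtracted. Tm taken as the thermogram peak maximum. Run once, single sample.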

[6] = Inhibition of Pseudomonas aeruginosa ClpP1 expressed in Escherichia coli […] pre-incubated for 10 mins before Suc-LY- AMC addition and measured after 1 hr by fluorescence based assay relative to control
Outline: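 PaClpP1 (0.5 μM monomer) in 25 mM Tris-Cl pH 7.5, 150 mM NaCl. Preincubated 10 min at RT with inhibitor, two-fold dilutions over 8 steps from 50 μM. Then 50 μM Suc-LY-AMC, 380/440 nm for 1 h at 37 °C, slopes normalized to DMSO. Thrice, triplicate wells.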

[7] = target: T1, ATP-dependent Clp protease proteolytic subunit (Staphylococcus aureus (strain NCTC 8325)); assay: as §1, with “[…] assessed as enzyme activity recovery level” for “(DE3)”, “20-fold molar excess” for “3 uM”, “before” for “before 200 uM to 1 mM”, “hr followed by dialysis up to 72 hrs” for “hr”; set-up: scale not given: the % may be the effect or the level left
Outline: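 ClpP (1 μM, 100 mM Hepes pH 7.0, 100 mM NaCl) incubated 1 h at RT with 20-fold molar excess inhibitor or DMSO. Dialyzed at 4 °C, buffer changed after 6 h and then every 24 h. Aliquots assayed for peptidase activity with Suc-LY-AMC. Thrice, single sample.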

[8] = target: T2, ATP-dependent Clp protease proteolytic subunit (Staphylococcus aureus (strain NCTC 8325), UniProt Q2G036); assay: Binding affinity to N-terminal His6-sumo-tagged full length Staphylococcus aureus ClpP expressed in Escherichia coli […] assessed as shifting of melting peak of SaClpP by differential scanning calorimetry analysis
T2 sequence (Q2G036 whole entry): T1 sequence (whole entry)
Outline: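 DSC: 0.5 mg/mL (25 µM) SaClpP with 100 µM compound or two-fold dilution series, RT; scanned 30-90 °C at 1 °C/min, buffer-buffer scan subtracted; Tm from thermogram peak maximum; single run.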

[9] = target: T1, ATP-dependent Clp protease proteolytic subunit (Staphylococcus aureus (strain NCTC 8325)); assay: Binding affinity to N-terminal His6-sumo-tagged full length Staphylococcus aureus ClpP expressed in Escherichia coli […] assessed as melting temperature at 100 uM by differential scanning calorimetry analysis (reference value: 50.8 degC); outline: as §2
[10] = target: 20S proteasome (Homo sapiens) (UniProt P49721+P20618+P28074+P28062+P28065+P28072+P25786+P25787+P25788+P25789+P28066+P60900+O14818+Q8TAA3+P40306+A5LHX3+P49720+P28070+Q99436); assay: Inhibition of 20S proteasome (unknown origin) pre-incubated before Suc-LLVY-AM addition and measured after 1 hr by fluorescence based assay; format: protein-complex assay
[11] = target: T2, ATP-dependent Clp protease proteolytic subunit; assay: Binding affinity to N-terminal His6-sumo-tagged full length Staphylococcus aureus ClpP expressed in Escherichia coli […] by ITC analysis
Outline: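 ITC at 500 rpm stirring after 150 s equilibration. A discarded 1 μL first injection, then 19 injections of 2 μL over 5 s each, 2–3 min apart, into 200 μL sample cell. Reference power 7 μcal/s, high gain, 5-s filter, baseline-corrected fit.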

Staphylococcus aureus = assay: Inhibition of Staphylococcus aureus ClpXP expressed in Escherichia coli […] at 1 to 100 uM using FITC-casein substrate in presence of ATP-regenerating system incubated for 50 mins by fluorescence based assay
Outline: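 3.6 μM SaClpP with 3 μM SaClpX in 25 mM Hepes pH 7.5, 20 mM MgCl2, 30 mM KCl, 0.03% Tween 20, 10% glycerol, 2 mM DTT. ATP regeneration: 4 mM ATP, 20 U/mL creatine kinase, 16 mM creatine phosphate. FITC-casein 0.048 mg/mL, 494/521 nm for 50 min; slope 300–1200 s vs DMSO. Thrice, triplicate wells.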

[12] = target: Coagulation factor X (Homo sapiens) (UniProt P00742); assay: Inhibition of human F10a up to 100 uM pre-incubated for 10 mins before Pefachrome Fxa addition and measured after […] based assay
Sequence of Coagulation factor X (Homo sapiens) (P00742 41-179 limits assumed): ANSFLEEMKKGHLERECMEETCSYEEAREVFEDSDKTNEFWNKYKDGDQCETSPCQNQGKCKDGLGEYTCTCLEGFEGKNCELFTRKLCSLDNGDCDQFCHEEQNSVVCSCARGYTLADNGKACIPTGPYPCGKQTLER
Sequence of Coagulation factor X (Homo sapiens) (P00742 235-488 limits assumed): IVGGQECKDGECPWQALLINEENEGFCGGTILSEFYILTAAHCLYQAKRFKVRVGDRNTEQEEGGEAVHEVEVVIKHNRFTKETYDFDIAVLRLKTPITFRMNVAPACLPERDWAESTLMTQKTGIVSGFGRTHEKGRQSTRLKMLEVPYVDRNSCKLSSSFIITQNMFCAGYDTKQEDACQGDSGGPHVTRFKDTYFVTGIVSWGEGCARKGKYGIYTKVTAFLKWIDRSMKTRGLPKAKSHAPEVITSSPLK

CC(C)C[C@H](NC(=O)OCc1ccccc1)C(=O)N[C@@H](Cc1ccc(O)cc1)C(=O)CCl (Cbz-Leu-Tyr-CH2Cl)
IC50 [1]: 14.4 µM

CC(C)C[C@H](NC(=O)CNC(=O)c1cc(Cl)ccc1Cl)B1OC(=O)CC(CC(=O)O)(C(=O)O)O1 (stereo partly drawn)
inhibition [2]: inactive | IC50 [3]: 3 to 25 µM | inhibition [4]: Active | ΔTm [5]: 29.5 to 42.2 °C | IC50 [6]: 3 to 25 µM | Activity [7]: 100% | EC50 [8]: 19.9 µM | Tm [9]: 66.5 °C | inhibition [10]: Active | Kd [11]: 7.3 µM | inhibition (Staphylococcus aureus): inactive | inhibition [12]: inactive
